# System: MS2 coat protein
# Assay: apparent Kd, MS2 coat protein; higher = weaker binding; RNA-MaP array; FMN 200 µM where present
# Method in brief: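 Green signal was scaled to red-channel RNA signal and control-cluster median Fmax, and the apparent Kd was taken as the median of filtered per-cluster binding-curve fits. The binding series used SNAP-549-labelled MS2 coat protein from 0.7 or 1.5 nM, doubling to 3 µM, on designs transcribed by stalled E. coli RNA polymerase on Illumina sequencing-chip clusters. Each series ran without and then with constant ligand in 100 mM Tris-HCl pH 7.5, 80 mM KCl, 4 mM MgCl2, BSA, DTT, yeast tRNA and Tween-20.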
# [1] = designed as: OFF switch for flavin mononucleotide, no ligand
# [2] = ligand present: flavin mononucleotide, designed as: OFF switch for flavin mononucleotide
# [3] = designed as: ON switch for flavin mononucleotide, no ligand
# [4] = ligand present: flavin mononucleotide, designed as: ON switch for flavin mononucleotide
Sequence,apparent Kd [1] [nM],apparent Kd [2] [nM],apparent Kd [3] [nM],apparent Kd [4] [nM]
ACAUGAGGAUCACCCAUGUAUUACAUGGUUAAGUUUAUUAACAGAAGGCGAAAUUACCACUUGAUCGAGGAUAUGUAUUCAAUU,45,40.3,,
GUCGGAAACGACAAAGUAGCAUAGGAGGAUAUUCAUCCUCACAUGAGGAUCACCCAUGUAAAUUGGGAGAAGGCCUAUGCUACA,,,515,301
GACGUACAUGAGGAUCACCCAUGUACAGACGUACAAGGAUAUGUGUGGAAACCGUACUAUACAGAAGGUGUUUGUC,,,15.7,15
ACAUAGUAAGGAUAUGCUGCUCGUCACUUGCGUGAUGAGUAGCAGAAGGUACAUGAGGAUCACCCAUGUAAAGA,30.1,20.3,,
GGAAUACAUGAGGAUCACCCAUGUAAGGAUAUGCUGAUUAAUUAAUUAUAAUUAUGCAGCAGAAGGUACAAAGG,85.9,104,,
UUAAUCUAUACAGGAUAUCCAUACGCUGCAUACGGAGAAGGGUAACAAUCAUGAGGACAUGAGGAUCACCCAUGUUGUGACCAU,,,198,97.1
UUGGACGUCGUAGGAUAUGUAGGAUAUUCCUACAUGAGGAUCACCCAUGUUGUCAUGGAAGAAGGACAGAAGGACGAUGUCCAU,,,328,4.9
ACUGACAUGAGGAUCACCCAUGUCUUGAAUAGGUCAAAUUCACAGGAUAUGCACGCGGACAGAGUGCAGAAGGGUGAUGCAAUG,,,44,11.8
GCGGAAGGCACAGGAUAUCGUCCUUAGUUGGUACGAGAAGGGUGGCGCUGCCACAUGAGGAUCACCCAUGUGCCUUGACUAUAG,,,245,1180
AACAGGUUCACAUGAGGAUCACCCAUGUUAGCCUAACGUAGGAGAAGGACGGUAGCUGGGCUGACGUAGGAUAUCCUACUGUGA,,,9.22,4.8
GGAGCCGGCACCGAGGAUAUUCAUAUUAAAACAUGAGGAUCACCCAUGUAGAGCGAAAGCUCUUGGGAGAAGGCGGAUCGGCUCG,,,730,46.5
UUAAAUCAUGUAGGAUAUGCAUGGCGAAGCUACGCAGAAGGACAUGAGGAUCACCCAUGUGCUAGCGUCUGGAUACAGAUGCAA,48.5,258,,
CCGGAAACGGGUAGCCUGACAUGAGGAUCACCCAUGUGAUCAGAGGAUAUGGAUCCUAAUUGGAUCCAGAAGGCUGUUGGCUAC,,,73.4,27.5
UGGUACUAGGGAGGAUAUGGGAAGAUACAUGAGGAUCACCCAUGUUUAAGACUGCCGAGAGGCAACUAGAAGGCCCUAGUACCU,,,624,27.4
UUCGCUAAGGUGUAGCGAGACAUGCAAGAAGGGUGAAGAACAUGAGGAUCACCCAUGUAGACGGUACAGGAUAUUGAUUGACGA,,,128,89.3
UUACUAUUGGAGAAGGGUCGAUAAUAUAUAAUGGCAGGAUAUCCAACAUGAGGAUCACCCAUGUUUCACCCAUAUGAGGAUCAC,54.2,24.1,,
GCACUGGAUGUAGGAUAUCAGGACGAUAAGUCCUGAGAAGGACAUGAGGAUCACCCAUGUAACUCAAACCAGUGCUAUAAUAUA,16.2,27.2,,
GUAUAUAGUGUGAGGAUAUGCUGGUCCUUGGAUCAGCAGAAGGCACAUGAGGAUCACCCAUGUAGUUUAUUUUG,18.4,65.7,,

Sequence,apparent Kd [1] [nM],apparent Kd [2] [nM],apparent Kd [3] [nM],apparent Kd [4] [nM]
AUAGGACGAAACAUGAGGAUCACCCAUGUGUUAUAAUUAAUAUAGGAUAUGUUUAUACUUUUUGGGCAGAAGGAUGAUAAUGCU,,,16.6,14.7
UAUCAAUUUAUGGGUUUAGAUUAUGAGGAUAUCAUUUUUUUAUACAUGAGGAUCACCCAUGUUACUGAGAAGGCAUAAUUAAUA,,,17.4,6.21
CUAGUACAUGAGGAUCACCCAUGUCAGGAUAUUGGAUAUGCCUUGGAAUACAUGUUUACAAGAAGGGACUAUAG,23,21.7,,
UUGGACGUCGUAGGAUAUGUAGGAUAUUCUUACAUGAGGAUCACCCAUGUUGACAUGGAAGAAGGACAGAAGGACGAUGUCCAU,,,56.7,7.2
AAAUCGUCAGGAUAUGCAUGUAAUUGUUACAUUUCUCCGUUGCAGAAGGGACAUGAGGAUCACCCAUGUAAGUC,31.2,29.2,,
AAAAAGUGAGGAUAUACAUGAGGAUCACCCAUGUGAAAGUCGAAAAAAAAGACAAAAAGUAGAAGGCACAAAAA,30.7,32.7,,
GGUCGGCGAGGAUAUACAUGAGGAUCACCCAUGUGAUAGAUUGCACGCGUACGUGUAUGUAGAAGGCGCUGACG,21.8,200,,
AAAAAAAAAGUCGAGGAUAUCCACAUGGCUACAUGAGGAUCACCCAUGUGAAGAAAAGCACAUGAGGAGAAGGCGACAAAAAAAAA,,,28.1,13.7
AGCUGUGGCCGAGGAUAUCUAUCCAAAAUAACCGAAAUAUAAUCGGACAUGAGGAUCACCCAUGUAGAGAAGGCGGUCUCAGCA,24.3,37,,
CUUUUGUGAGGAUAUUUGUAGUAAAUAAAUAAAAUUACUACUGAGAAGGCACAUGAGGAUCACCCAUGUUCCUC,24.3,156,,
CCUAAGGAGACAGGAUAUAGUGUGGUGGCCGGGCUCCCACGGCGAGCGGCACUAGAAGGGUCACUACAUGAGGAUCACCCAUGU,,,30.3,15.6
AUAUUAUUGAUCCAUUUUUUCAACAUGAGGAUCACCCAUGUGCAGGAUAUCGUGAUUAUUAUCAACGAGAAGGGCAAAUUCAUU,76.5,234,,
AUGCCGUGCAGAGCGCGACGGCGAACAUGAGGAUCACCCAUGUAGGAUAUACUACACAAAGUGUAGUAGAAGGACGUGCGACAA,24.6,38.6,,
UGUUGUAUUACAGGAUAUCUAUUAGUUUUGUUUAGAGAAGGGUAUUCACAUGAGGAUCACCCAUGUAUAUACGAGGAAGUUGUG,,,59,65.2
GUCGGAAACGACAAAAGUAGCAUACGAGAAGGCUGAUCCACGACAUGAGGAUCACCCAUGUACUUAGAGGAUAUUGGAUGCUAC,,,110,26.1
AUUUGACACGUAGGAUAUCGCUCAAAUUUAACACGAGAAGGACGAACAUGAGGAUCACCCAUGUAACAUGGUGUAGUUUAUUUG,62.7,88.1,,
GGUCCAACAUGAGGAUAUAGCACCUUAUUGGUGCUAGAAGGCGUGUCGGUAGACAUGAGGAUCACCCAUGUAUUACAAUGGACC,,,140,27
GACUUCUCUGAGGAUAUUGCAUCAUACGAUAAAUAAGAAGGCAGAACAUGAGGAUCACCCAUGUGGGCUCCAAG,54.7,256,,

# From the EternaBench riboswitch data
